Experimental data from different studies.
ADORA2B: Adenosine receptor A2b (ADORA2B, Homo sapiens, UniProt P29275)
CFTR: Cystic fibrosis transmembrane conductance regulator (CFTR, Homo sapiens, UniProt P13569)
PKN3: Serine/threonine-protein kinase N3 (PKN3, Homo sapiens, UniProt Q6P5Z2)

| Structure (SMILES) | target | read-out | action | method | concentration | notes | inhibition |
| --- | --- | --- | --- | --- | --- | --- | --- |
| COc1cc(NC(C)=O)c(Cl)cc1C(=O)Nc1nccs1 | ADORA2B | cell-free assay |  |  | 10 µM |  | -34.6% |
| CCCCN1CCCn2c1nc1c2c(=O)n(C)c(=O)n1C | ADORA2B | ligand displacement |  | radioligand | 10 µM | cell membranes | 3% |
| CC(Nc1ccc2ccccc2c1)C(=O)NN=Cc1cc(Br)c(O)c(Br)c1O (stereo not drawn) | CFTR | ion current | inhibitor |  | 50 µM |  | 91% |
| O=C(c1ccc(Cl)cc1)N(Cc1ccccc1)C1CCCCC1 | Prostaglandin E2 receptor EP2 subtype (PTGER2, Homo sapiens, UniProt P43116) | cell-free assay |  |  | 10 µM |  | 14.3% |
| CCN(c1cc(C#CCN2CCOCC2)cc(C(=O)NCc2c(C)cc(C)[nH]c2=O)c1C)[C@H]1CC[C@H](N(C)CCOC)CC1 | Histone-lysine N-methyltransferase, H3 lysine-79 specific (DOT1L, Homo sapiens, UniProt Q8TEK3) | enzyme activity | inhibitor |  | 1 µM |  | 1% |
| Cn1cnc(Br)c1C1=CN(c2ncnc3[nH]cnc23)CCS1 | PKN3 | enzyme activity | inhibitor | radiometric | 2 µM |  | 88.3% |
| CCCCCN1CCCn2c1nc1c2c(=O)n(C)c(=O)n1C | ADORA2B | ligand displacement |  | radioligand | 10 µM | cell membranes | -3% |
| O=C(NN=Cc1cc(Br)c(O)c(Br)c1)C(=O)Nc1ccc2ccccc2c1 | CFTR | ion current | inhibitor |  | 50 µM |  | 80% |
| CC(=O)c1nn(CC(=O)N2C[C@H](F)C[C@H]2C(=O)Nc2cccc(Br)n2)c2ccc(-c3cnc(C)nc3)cc12 | Chymase (CMA1, Homo sapiens, UniProt P23946) | enzyme activity | inhibitor |  | 10 µM |  | -1.2% |
| O=C(CNc1ccc(Cl)cc1)NN=Cc1cc(Br)c(O)c(Br)c1 | CFTR | ion current | inhibitor |  | 50 µM |  | 95% |
| CCC(C)N1CCCn2c1nc1c2c(=O)n(C)c(=O)n1C (stereo not drawn) | ADORA2B | ligand displacement |  | radioligand | 10 µM | cell membranes | -9% |
| CCN(CC)c1ccc(C2Nc3ccc(C(=O)c4ccccc4)cc3NC3=C2C(=O)CC(C)(C)C3)cc1 (stereo not drawn) | Beta-3 adrenergic receptor (ADRB3, Homo sapiens, UniProt P13945) | ligand displacement |  | radioligand | 10 µM |  | 0% |
| CC(C)N1CCCn2c1nc1c2c(=O)n(C)c(=O)n1C | ADORA2B | ligand displacement |  | radioligand | 10 µM | cell membranes | -4% |
| CCOC(=O)C1=C(C)NC(c2ccccc2)=C(C(=O)OCc2ccccc2)C1C#Cc1ccccc1 (stereo not drawn) | Adenosine receptor A1 (Mus musculus, UniProt Q60612) | ligand displacement |  | radioligand | 10 µM | cell membranes | 0% |
| Cn1cncc1C1=CN(c2ncnc3[nH]cnc23)CCS1 | PKN3 | enzyme activity | inhibitor | radiometric | 2 µM |  | 80.4% |
| CC(=NNC(=O)CNc1ccc2ccccc2c1)c1cc(Br)c(O)c(Br)c1 | CFTR | ion current | inhibitor |  | 50 µM |  | 100% |
| Oc1ncnc2[nH]ncc12 | Xanthine dehydrogenase/oxidase (XDH, Homo sapiens, UniProt P47989) | enzyme activity | inhibitor | absorbance | 500 µM |  | 100% |
| CC(=NNC(=O)C(=O)Nc1ccc2ccccc2c1)c1cc(Br)c(O)c(Br)c1O | CFTR | ion current | inhibitor |  | 50 µM |  | 95% |
| CCN1CCCn2c1nc1c2c(=O)n(C)c(=O)n1C | ADORA2B | ligand displacement |  | radioligand | 10 µM | cell membranes | 12% |
| CN(C)C1CCN(CC#Cc2nn(C3CCCC3)c3nc(NCc4ccccc4)ncc23)C1 (stereo not drawn) | Tyrosine-protein kinase JAK1 (JAK1, Homo sapiens, UniProt P23458) | enzyme activity | inhibitor | FRET | 1 µM |  | 0% |
| COCCOc1ccc(N2CCN(CCn3ncc4c3nc(N)n3nc(-c5ccco5)nc43)CC2)cc1 | ADORA2B | ligand displacement |  | radioligand | 10 µM | cell membranes | 25% |
| Oc1cccc(Nc2nc(-c3ccc(F)cc3F)cs2)c1 | ADORA2B | cell-free assay |  |  | 10 µM |  | -11.9% |
| CC(C)CN1CCCn2c1nc1c2c(=O)n(C)c(=O)n1C | ADORA2B | ligand displacement |  | radioligand | 10 µM | cell membranes | 5% |
| CC(C)(NC(=O)OC1CCCCC1)c1csc(-c2ccc(F)cc2)n1 | N-terminal Xaa-Pro-Lys N-methyltransferase 1 (Homo sapiens, UniProt Q9BV86) | enzyme activity | inhibitor | fluorescence | 100 µM |  | < 50% |
